Results reported in ChEMBL document CHEMBL3763093, “The molecular structure of thio-ether fatty acids influences PPAR-dependent regulation of lipid metabolism” (Bioorg Med Chem, 2016).
Activity calls are given as the source filed them. The rule behind the calls is not given here.

Assays:
[1] = Effect on total fatty acid level in human myotubes assessed as per mg of protein at 10 to 30 uM; type: ADME
[2] = molecular target: T1, Peroxisome proliferator-activated receptor (Homo sapiens) (UniProt P37231+Q07869+Q03181); experiment: Agonist activity at PPAR in human myotubes assessed as FABP3 mRNA expression at 30 uM after 96 hrs by qPCR analysis relative to control
In short: (§1)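 Myotubes from satellite cells of abdominal muscle biopsies of healthy donors, differentiated 7 days, then exposed 96 h to test lipids (30 μM) vs DMSO 0.1%. Total RNA isolated (RIN ≥7), reverse transcribed, real-time PCR with gene-specific primers; expression expressed relative to DMSO control.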

Homo sapiens [3] = species on record: Homo sapiens; experiment: Effect on intracellular [14C]oleic acid uptake in human myotubes at 10 to 30 uM preincubated for 96 hrs followed by substrate addition incubated for 4 hrs by liquid scintillation analysis; type: functional, cell-based
In short: (§2)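 Myotubes differentiated 7 days were pretreated 96 h with 10 or 30 μM compound, 10 nM GW501516 or DMSO 0.1%, then given [1-14C]oleic acid (0.5 μCi/mL, 100 μM) in DPBS with HEPES 10 mM and L-carnitine 1 mM, 4 h at 37 °C. Trapped CO2 and cell-associated label counted by scintillation; uptake = CO2 + CA; Bradford protein; % of DMSO basal; n = 8–15.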

[4] = Effect on fatty acid composition in human myotubes assessed as intracellular PUFA n-9 level at 30 uM after 96 hrs (Rvb= 1.78%); type: functional
In short: (§3)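 Differentiated human myotubes (7 days) treated 96 h with 10 or 30 μM compound or DMSO 0.1% (two controls). Cells washed, harvested, lipids extracted and methylated (methanol, sulfuric acid, 90 °C, 1 h); FA methyl esters quantified by GC with C21:0 internal standard, peaks confirmed by standards and GC/MS; values as mol % of intracellular fatty acids.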

[5] = Effect on fatty acid composition in human myotubes assessed as intracellular PUFA n-6 level at 10 uM after 96 hrs (Rvb= 13.41%); type: functional; in short: as §3
[6] = Effect on fatty acid composition in human myotubes assessed as change in intracellular SFA level at 30 uM after 96 hrs relative to DMSO control; type: functional; in short: as §3
[7] = Effect on fatty acid composition in human myotubes assessed as intracellular PUFA n-9 level at 10 uM after 96 hrs (Rvb= 1.78%); type: functional; in short: as §3
[8] = Effect on fatty acid composition in human myotubes assessed as intracellular tTTA level at 10 uM after 96 hrs; type: functional; in short: as §3
[9] = molecular target: T1, Peroxisome proliferator-activated receptor (Homo sapiens); experiment: Agonist activity at PPAR in human myotubes assessed as CD36 mRNA expression at 30 uM after 96 hrs by qPCR analysis relative to control; in short: as §1
[10] = Effect on fatty acid composition in human myotubes assessed as intracellular tTTA level at 30 uM after 96 hrs; type: functional; in short: as §3
[11] = Effect on fatty acid composition in human myotubes assessed as change in intracellular MUFA level at 30 uM after 96 hrs relative to DMSO control; type: functional; in short: as §3
[12] = Effect on fatty acid composition in human myotubes assessed as intracellular SFA level at 10 uM after 96 hrs (Rvb= 36.16%); type: functional; in short: as §3
[13] = Effect on fatty acid composition in human myotubes assessed as intracellular PUFA n-3 level at 30 uM after 96 hrs (Rvb= […]); type: functional; in short: as §3
[14] = Effect on fatty acid composition in human myotubes assessed as intracellular PUFA n-3 level at 10 uM after 96 hrs (Rvb= 7.47%); type: functional; in short: as §3
[15] = molecular target: T1, Peroxisome proliferator-activated receptor (Homo sapiens); experiment: Agonist activity at PPAR in human myotubes assessed as ANGPTL4 mRNA expression at 30 uM after 96 hrs by qPCR analysis relative to control; in short: as §1
[16] = molecular target: T1, Peroxisome proliferator-activated receptor (Homo sapiens); experiment: Agonist activity at PPAR in human myotubes assessed as CPT1A mRNA expression at 30 uM after 96 hrs by qPCR analysis relative to control; in short: as §1
[17] = Effect on fatty acid composition in human myotubes assessed as intracellular MUFA level at 30 uM after 96 hrs (Rvb= 41.04%); type: functional; in short: as §3
[18] = Effect on fatty acid composition in human myotubes assessed as change in intracellular SFA level at 10 uM after 96 hrs relative to DMSO control; type: functional; in short: as §3
[19] = Effect on fatty acid composition in human myotubes assessed as intracellular TTA level at 10 uM after 96 hrs; type: functional; in short: as §3
[20] = Effect on protein level in human myotubes at 10 to 30 uM; type: ADME
[21] = Effect on fatty acid composition in human myotubes assessed as intracellular SFA level at 30 uM after 96 hrs (Rvb= 36.16%); type: functional; in short: as §3
[22] = Effect on fatty acid composition in human myotubes assessed as intracellular MUFA level at 10 uM after 96 hrs (Rvb= 41.04%); type: functional; in short: as §3
[23] = Effect on fatty acid composition in human myotubes assessed as intracellular TTA level at 30 uM after 96 hrs; type: functional; in short: as §3
[24] = Effect on fatty acid composition in human myotubes assessed as intracellular PUFA n-6 level at 30 uM after 96 hrs (Rvb= 13.41%); type: functional; in short: as §3
[25] = Effect on fatty acid composition in human myotubes assessed as change in intracellular MUFA level at 10 uM after 96 hrs relative to DMSO control; type: functional; in short: as §3
[26] = Effect on fatty acid composition in human myotubes assessed as intracellular PUFA n-6 level at 10 uM after 96 hrs (Rvb= 11.46%); type: functional; in short: as §3
[27] = Effect on fatty acid composition in human myotubes assessed as intracellular MUFA level at 10 uM after 96 hrs (Rvb= 49.95%); type: functional; in short: as §3
Homo sapiens [28] = species on record: Homo sapiens; experiment: Induction of fatty acid oxidation in human myotubes using [14C]oleic acid as substrate preincubated for 96 hrs followed by substrate addition incubated for 4 hrs by liquid scintillation analysis; type: functional; in short: as §2
[29] = Effect on fatty acid composition in human myotubes assessed as intracellular PUFA n-9 level at 30 uM after 96 hrs (Rvb= 1.89%); type: functional; in short: as §3
[30] = Effect on fatty acid composition in human myotubes assessed as intracellular PUFA n-3 level at 30 uM after 96 hrs (Rvb= 5.16%); type: functional; in short: as §3
[31] = Effect on fatty acid composition in human myotubes assessed as intracellular SFA level at 10 uM after 96 hrs (Rvb= 31.41%); type: functional; in short: as §3
[32] = Effect on fatty acid composition in human myotubes assessed as intracellular SFA level at 30 uM after 96 hrs (Rvb= 31.41%); type: functional; in short: as §3
[33] = Effect on fatty acid composition in human myotubes assessed as intracellular PUFA n-6 level at 30 uM after 96 hrs (Rvb= 11.46%); type: functional; in short: as §3
[34] = Effect on fatty acid composition in human myotubes assessed as intracellular PUFA n-3 level at 10 uM after 96 hrs (Rvb= 5.16%); type: functional; in short: as §3
[35] = Effect on fatty acid composition in human myotubes assessed as intracellular MUFA level at 30 uM after 96 hrs (Rvb= 49.95%); type: functional; in short: as §3
[36] = Effect on fatty acid composition in human myotubes assessed as intracellular PUFA n-9 level at 10 uM after 96 hrs (Rvb= 1.89%); type: functional; in short: as §3
[37] = Effect on fatty acid composition in human myotubes assessed as intracellular dTTA level at 10 uM after 96 hrs; type: functional; in short: as §3
[38] = Effect on fatty acid composition in human myotubes assessed as intracellular dTTA level at 30 uM after 96 hrs; type: functional; in short: as §3

Structure (SMILES) | Activity [2] | Activity [9] | Activity [1] | Activity (Homo sapiens [3]) | Activity [4] | Activity [5] | Activity [6] | Activity [7] | Activity [11] | Activity [12] | Activity [13] | Activity [14] | Activity [17] | Activity [18] | Activity [19] | Activity [20] | Activity [21] | Activity [22] | Activity [23] | Activity [25] | also measured
CCCCCCCCCCCCCCSCC(=O)OC[C@@H](O)COP(=O)([O-])OCC[N+](C)(C)C | – | – | Non-toxic | inactive | 1.97 mol% | 13.96 mol% | -34.6% | 2.21 mol% | -19.3% | 30.15 mol% | 7.56 mol% | 7.68 mol% | 33.15 mol% | -16.3% | 7.99 mol% | Non-toxic | 23.57 mol% | 37.12 mol% | 19.51 mol% | -9.6% | Activity [37]: 0.76 mol%; Activity (Homo sapiens [28]): Dose-dependent effect; Activity [38]: 0.91 mol%; Activity [24]: 13.2 mol%
CCCCCC/C=C\CCCCCCSCC(=O)OC[C@H](COP(=O)([O-])OCC[N+](C)(C)C)OC(=O)CSCCCCCC/C=C\CCCCCC | Active | Active | Non-toxic | inactive | – | – | 4.5% | – | -13.1% | – | – | – | – | 2.7% | 0.01 mol% | Non-toxic | – | – | 0.4 mol% | -3.6% | Activity [26]: 11.29 mol%; Activity [37]: 1.87 mol%; Activity [27]: 48.17 mol%; Activity [29]: 1.42 mol%; Activity [30]: 4.63 mol%; Activity [31]: 32.26 mol%; Activity [15]: Active; Activity [16]: Active; Activity [32]: 32.82 mol%; Activity [33]: 11.45 mol%; Activity [38]: 6.08 mol%; Activity [34]: 4.74 mol%; Activity [35]: 43.41 mol%; Activity [36]: 1.53 mol%
CCCCCCCCCCCCCCSCC(=O)OC[C@H](COP(=O)([O-])OCC[N+](C)(C)C)OC(=O)CSCCCCCCCCCCCCCC [PHOSPHATIDYLCHOLINE] | inactive | inactive | Non-toxic | inactive | 1.95 mol% | 12.71 mol% | -11.8% | 1.88 mol% | -4.4% | 35.14 mol% | 7.3 mol% | 6.98 mol% | 39.28 mol% | -2.5% | 5.5 mol% | Non-toxic | 31.79 mol% | 37.48 mol% | 5.9 mol% | -8.8% | Activity [37]: 0.17 mol%; Activity [15]: inactive; Activity [16]: inactive; Activity [38]: 0.34 mol%; Activity [24]: 13.31 mol%

Further lines, with some results ahead:

Activity [2] | Activity [9] | Structure (SMILES) | Activity [1] | Activity (Homo sapiens [3]) | Activity [4] | Activity [5] | Activity [6] | Activity [7] | Activity [11] | Activity [12] | Activity [13] | Activity [14] | Activity [17] | Activity [18] | Activity [19] | Activity [20] | Activity [21] | Activity [22] | Activity [23] | Activity [25] | also measured
Active | Active | CCCCCCC#CCCCCCCSCC(=O)O | Non-toxic | inactive | 0.87 mol% | 13.93 mol% | 0.7% | 1.32 mol% | -21.3% | 38.85 mol% | 7.09 mol% | 8.41 mol% | 32.32 mol% | 2.2% | 0.06 mol% | Non-toxic | 36.3 mol% | 36.3 mol% | 0.32 mol% | -11.6% | Activity [8]: 3.01 mol%; Activity [10]: 11.34 mol%; fold change (FC) [15]: 35; fold change (FC) [16]: < 10; Activity [24]: 11.63 mol%
Active | Active | CCCCCCC#CCCCCCCSCC(=O)OC[C@@H](O)COP(=O)([O-])OCC[N+](C)(C)C | Non-toxic | inactive | – | – | 4.5% | – | -13.1% | – | – | – | – | 0.7% | 0.43 mol% | Non-toxic | – | – | 1.02 mol% | -21.3% | Activity [26]: 12.4 mol%; Activity [27]: 46.19 mol%; Activity [8]: 2.16 mol%; Activity (Homo sapiens [28]): Dose-dependent effect; Activity [10]: 4.15 mol%; Activity [29]: 1.41 mol%; Activity [30]: 5.68 mol%; Activity [31]: 32.02 mol%; fold change (FC) [15]: 25; fold change (FC) [16]: < 7; Activity [32]: 33.52 mol%; Activity [33]: 13.42 mol%; Activity [34]: 5.18 mol%; Activity [35]: 40.64 mol%; Activity [36]: 1.48 mol%
Active | Active | CCCCCCCCCCCCCCSCC(=O)OC[C@@H](O)CO | Non-toxic | inactive | 1.68 mol% | 14.15 mol% | -38.1% | 1.81 mol% | -19.4% | 29.36 mol% | 8.21 mol% | 8.42 mol% | 33.11 mol% | -18.5% | 7.17 mol% | Non-toxic | 22.3 mol% | 38.46 mol% | 20.04 mol% | -6.4% | Activity [37]: 0.49 mol%; Activity (Homo sapiens [28]): Dose-dependent effect; Activity [15]: Active; Activity [16]: Active; Activity [38]: 0.91 mol%; Activity [24]: 13.63 mol%
